Screening results deposited in PubChem by several laboratories.
ABCG2 inh: blocks JC-1 efflux by human ABCG2 transporter; Q9UNQ0; IgMXP3 cells, flow cytometry; inhibition, % at 6.6 µM; hit rate 0.1% among 190,000; AID 1325;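 active means inhibition above 80%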;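 further: 0% = DMSO and 100% = nicardipine control wells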
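test system = two drug-resistant human cell lines, ABCG2 and ABCB1 | amount = 3 million cells/mL final, two lines in 1:1 ratio | reagent = JC-1 transporter substrate | doses = one concentration, 6.6 µM final | incubation = 10 min at 25 °C | signal = flow cytometric JC-1 green MFI at 530 nm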
MEKK3 PB1 HTS: modulators (inhibitors or enhancers) of MEK5 binding to human MEKK3 PB1 domain. binding response (% of control), % at 10 µM. bead-based flow cytometry, Alexa488-MEK5 binding to MEKK3; actives lie on both sides; 0 = blocked by unlabeled MEK5, 100 = vehicle. hit rate 1.4% among 290,000;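 active means binding response more than 3 SD above or below the average of its plate-row segment, actives on both sides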;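 further: Alexa488 bead fluorescence after subtracting the streptavidin-only scavenger bead signal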
MEKK2wt PB1 HTS: raises or lowers MEK5 binding to wildtype human MEKK2 PB1 domain | Q9Y2U5 | binding response (% of control), % at 10 µM | AID 1531 | bead flow cytometry, Alexa488-MEK5 binding to MEKK2 WT; actives lie on both sides | hit rate 1.1% among 290,000; in the data active means binding response below about 67% or above about 130%
WT yeast gro inh: growth inhibition of WT yeast, mitochondrial fusion screen. mitochondrial fusion phenotypic screen, WT strain. inhibition, % at 10 µM. hit rate 2.1% among 190,000. AID 1362; in the data active means inhibition above about 58%; tested in S. cerevisiae
MEKK2mut PB1 HTS: signal of MEK5 binding to mutant human MEKK2 PB1 domain | percent response, % at 10 µM | hit rate 0.35% among 290,000 | AID 1530 | bead flow cytometry, Alexa488-MEK5 binding to MEKK2 mutant; in the data active means percent response above about 24%, passing the limit was not always enough
ABCB1 inh: inhibitors of human ABCB1 transporter, ABCG2 counter-screen. inhibition, % at 6.6 µM. AID 1326. CCRF-Adr cells, JC-1 efflux, flow cytometry. hit rate 0.067% among 190,000; in the data active means inhibition above about 40%;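 further: 0% = vehicle and 100% = reference inhibitor; higher value means more JC-1 retained so stronger ABCB1 efflux block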
Target sequence (P08183 whole entry, looked up): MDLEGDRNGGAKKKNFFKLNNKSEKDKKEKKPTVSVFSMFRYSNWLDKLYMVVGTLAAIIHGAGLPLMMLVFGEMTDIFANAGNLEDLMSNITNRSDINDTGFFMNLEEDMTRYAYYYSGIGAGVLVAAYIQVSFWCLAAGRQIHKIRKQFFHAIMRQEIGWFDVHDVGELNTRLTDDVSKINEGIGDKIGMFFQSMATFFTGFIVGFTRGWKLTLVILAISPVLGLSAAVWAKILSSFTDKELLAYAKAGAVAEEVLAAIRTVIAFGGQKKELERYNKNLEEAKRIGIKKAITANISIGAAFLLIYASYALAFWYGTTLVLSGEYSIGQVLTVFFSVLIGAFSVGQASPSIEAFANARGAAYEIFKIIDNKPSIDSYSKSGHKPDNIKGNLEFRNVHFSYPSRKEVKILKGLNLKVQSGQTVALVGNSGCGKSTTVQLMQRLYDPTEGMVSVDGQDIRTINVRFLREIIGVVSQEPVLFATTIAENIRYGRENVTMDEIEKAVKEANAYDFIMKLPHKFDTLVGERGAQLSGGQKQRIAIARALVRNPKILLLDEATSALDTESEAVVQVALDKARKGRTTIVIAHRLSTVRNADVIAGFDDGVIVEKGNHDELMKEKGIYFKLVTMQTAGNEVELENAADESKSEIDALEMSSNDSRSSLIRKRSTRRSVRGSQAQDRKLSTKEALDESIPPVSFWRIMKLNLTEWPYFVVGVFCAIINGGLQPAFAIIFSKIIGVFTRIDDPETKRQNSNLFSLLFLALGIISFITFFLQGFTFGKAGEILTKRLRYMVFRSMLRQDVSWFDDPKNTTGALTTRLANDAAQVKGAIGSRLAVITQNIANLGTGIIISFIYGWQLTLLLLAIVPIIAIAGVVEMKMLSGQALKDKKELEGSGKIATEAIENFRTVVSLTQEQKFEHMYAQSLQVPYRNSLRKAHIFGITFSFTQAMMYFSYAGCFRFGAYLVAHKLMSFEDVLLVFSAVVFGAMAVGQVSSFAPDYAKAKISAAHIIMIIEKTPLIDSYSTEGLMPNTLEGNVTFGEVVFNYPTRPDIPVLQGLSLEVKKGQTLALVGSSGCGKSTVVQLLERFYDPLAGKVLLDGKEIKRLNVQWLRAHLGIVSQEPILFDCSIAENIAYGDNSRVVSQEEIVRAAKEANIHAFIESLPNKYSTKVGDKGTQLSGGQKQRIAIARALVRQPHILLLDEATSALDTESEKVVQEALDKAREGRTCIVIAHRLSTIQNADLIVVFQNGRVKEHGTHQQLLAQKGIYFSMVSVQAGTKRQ
MEKK2wt confirm: raises or lowers MEK5 binding to wildtype human MEKK2, retest; binding response (% of control), % at 10 µM; shares compounds with MEKK3 PB1 HTS; hit rate 2.4% among 5,900; bead flow cytometry, Alexa488-MEK5 binding to MEKK2 WT; actives lie on both sides; in the data active means binding response below about 16% or above about 210%; inactive means in between
MEKK2mut confirm: signal of MEK5 binding to mutant human MEKK2, retest; shares compounds with MEKK3 PB1 HTS; bead flow cytometry, Alexa488-MEK5 binding to MEKK2 mutant; percent response, % at 10 µM; hit rate 2% among 5,900; AID 1893; in the data active means percent response mostly above about 71%, no sharp cut-off; inactive means mostly below about 38%;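 further: higher means compound restores mutant binding toward wildtype level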
MEKK3 confirm: confirmation of inhibitors of MEK5 binding to human MEKK3 | bead flow cytometry, Alexa488-MEK5 binding to MEKK3; active compounds read low | shares compounds with MEKK3 PB1 HTS | binding response (% of control), % at 10 µM | AID 1894 | hit rate 1.8% among 5,900;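 active means binding response below 72% of control, or above a set upper limit, though filed actives all read lower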;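 further: 100% = DMSO only wells and 0% = binding blocked by excess unlabeled MEK5; lower values mean stronger disruption of MEK5 binding to MEKK3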
* = called active by the depositor; x = not tested or not shown; [ ] = remark or other dose. An excerpt weighted towards active compounds, which were near 3.5% of everything screened.

SMILES | ABCG2 inh | MEKK3 PB1 HTS | MEKK2wt PB1 HTS | WT yeast gro inh | MEKK2mut PB1 HTS | ABCB1 inh | MEKK2wt confirm | MEKK2mut confirm | MEKK3 confirm
COc1ccccc1-c1cc(C(=O)N/N=C/C=C/c2ccccc2[N+](=O)[O-])c2ccccc2n1 | 1.3 | 94.0 | 89.0 | -0.7 | -1.0 | 0.3 | x | x | x
O=C(NCc1cccs1)c1ccc(Cl)c(S(=O)(=O)N2CCCC2)c1 | 3.9 | 74.0*[inhibitor] | 93.0 | -0.2 | -2.0 | 0.8 | 105.0 | -1.0 | 103.0
CCCCNC(=S)NNC(=O)c1sccc1C | 11.3 | 101.0 | 102.0 | 10.5 | 4.0 | 4.2 | x | x | x
CC(C)(C)C(=O)N1N=C(c2cccc(NS(C)(=O)=O)c2)CC1c1cccs1 (stereo not drawn) | 4.1 | 102.0 | 89.0 | -8.0 | -12.0 | 1.3 | x | x | x
O=C(NNC(=S)Nc1cccc(C(F)(F)F)c1)c1ccccc1Cl | 1.7 | 66.0*[inhibitor] | 91.0 | -5.5 | 1.0 | 0.5 | 103.0 | 4.0 | 100.0
CCc1ccc(C(=O)NCc2ccc(Cl)cc2)cc1 | 6.2 | 71.0*[inhibitor] | 97.0 | 7.1 | -1.0 | 0.4 | 98.0 | -1.0 | 102.0
CC(C)OC(=O)NC(Nc1ccccc1C(=O)O)(C(F)(F)F)C(F)(F)F | x | 132.0* | 134.0 | x | 29.0 | x | 101.0 | 1.0 | 100.0
Cn1nnnc1SCC(=O)c1ccc(Br)s1 | -0.6 | 102.0 | 102.0 | 12.2 | 6.0 | -0.4 | x | x | x
COC(=O)c1cc2occc2n1Cc1c(F)cccc1Cl | 1.8 | 99.0 | 97.0 | 6.5 | 1.0 | 0.2 | x | x | x
CCN(CC)C(=O)C(=O)c1cn(CCOc2ccccc2)c2ccccc12 | 19.6 | 99.0 | 95.0 | 1.9 | -4.0 | 0.8 | x | x | x
S=C(Nc1ccc(Br)cc1)N1CCCC1 | 1.6 | 131.0* | 113.0 | -7.0 | 0.0 | 0.1 | 102.0 | -4.0 | 102.0
O=C(O)c1ccc(NC(=S)NC(=O)c2ccc3ccccc3c2)cc1 | x | 97.0 | 96.0 | x | -4.0 | x | x | x | x
COc1ccc(OC)c(N/C(=N/C(=S)Nc2ccccc2)Nc2nc(C)cc(C)n2)c1 | x | 48.0*[inhibitor] | 54.0 | x | -49.0 | x | 88.0 | -4.0 | 99.0
Cc1ccc2sc(NNC(=O)c3cc(-c4cccs4)nc4ccccc34)nc2c1C | -1.9 | 107.0 | 98.0 | 30.8 | -4.0 | -1.3 | x | x | x
CN(C)CCN(C(=O)c1cccc2ccccc12)c1nc2cc3c(cc2s1)OCO3 | x | 111.0 | 137.0* | x | 23.0 | x | 137.0 | 21.0 | 103.0
CCOC(=O)CC(NC(=O)c1cc2cc(Cl)cc(Cl)c2oc1=O)c1cccc([N+](=O)[O-])c1 (stereo not drawn) | 24.6 | 53.0*[inhibitor] | 79.0 | 10.8 | 1.0 | 18.5 | 99.0 | -5.0 | 101.0
CC(OC(=O)C(C)N1C(=O)C2C3C=CC(C4CC34)C2C1=O)C(=O)c1ccccc1 (stereo not drawn) | -1.4 | 145.0* | 111.0 | -7.9 | 1.0 | 0.1 | 101.0 | 3.0 | 99.0
CCOC(=O)N1CCN(S(=O)(=O)c2ccc(C(=O)N(CCN(C)C)c3nc4ccc(CC)cc4s3)cc2)CC1 | x | 106.0 | 136.0* | x | 16.0 | x | 138.0 | 15.0 | 102.0
COc1ccc(OC)c(NC(=O)c2cc3ccccc3cc2OC)c1 | x | 103.0 | 106.0 | x | 28.0* | x | 109.0 | 4.0 | 104.0
COc1ccc(NC(=O)N2CCCC2C(=O)NCc2ccc(F)cc2)cc1 (stereo not drawn) | 2.8 | 120.0 | 103.0 | -9.0 | 5.0 | -0.1 | x | x | x
O=C(NCCN1C(=O)S/C(=C\c2ccc(OC(F)F)cc2)C1=O)[C@@H]1CCCN1C(=O)c1cccs1 | 8.3 | 131.0* | 104.0 | 13.7 | 0.0 | 1.4 | 108.0 | 11.0 | 104.0
C=CCN(C(=O)c1oc2c(Cl)cc(C)cc2c1C)C1CCS(=O)(=O)C1 (stereo not drawn) | x | 97.0 | 100.0 | x | -1.0 | x | x | x | x
CCOc1ccc(NC(=O)N(Cc2ccc(C)cc2)Cc2ccccn2)cc1 | x | 106.0 | 108.0 | x | 4.0 | x | x | x | x
O=C(c1ccc(S(=O)(=O)N2CCCC2)cc1)N1CCCc2ccccc21 | 3.1 | 117.0 | 119.0 | 7.0 | 27.0* | 0.1 | 100.0 | -1.0 | 105.0
Cc1ccc(CN2CCC(c3cc(-c4ccc(Cl)cc4)n[nH]3)CC2)cc1 | x | 106.0 | 167.0* | x | 27.0* | x | 155.0 | 32.0 | 109.0
SMILES | ABCG2 inh | MEKK3 PB1 HTS | MEKK2wt PB1 HTS | WT yeast gro inh | MEKK2mut PB1 HTS | ABCB1 inh | MEKK2wt confirm | MEKK2mut confirm | MEKK3 confirm
O=c1c(N2CCOCC2)c(N2CCOCC2)c1=O | x | 42.0*[inhibitor] | 52.0 | x | -33.0 | x | 105.0 | 2.0 | 103.0
CS(=O)(=O)N1N=C(c2ccc(Cl)cc2)CC1c1cccs1 (stereo not drawn) | 2.6 | 101.0 | 100.0 | -9.0 | 1.0 | 0.4 | x | x | x
C1CCC(C(CC2CCCCN2)C2CCCCC2)CC1 (stereo not drawn) | 0.0 | 86.0 | 171.0* | 72.3 | 17.0 | 0.6 | 140.0 | 28.0 | 102.0
COCCCNCCCCSc1ccc(Cl)cc1 | 0.2 | 52.0*[inhibitor] | 93.0 | 9.2 | -1.0 | -0.1 | 104.0 | 4.0 | 101.0
Cc1cc2cc(CNS(=O)(=O)c3ccccc3)ccc2n1C | 0.0 | 61.0 | 39.0*[inhibitor] | 10.8 | -20.0 | 0.0 | 50.0 | -14.0 | 73.0
Cc1c(-c2cccc(NC(=O)c3cccs3)c2)nc2ncccn12 | 28.4 | 98.0 | 102.0 | -23.1 | -4.0 | 11.0 | x | x | x
CC(C)NCC1CCc2cc(CO)c([N+](=O)[O-])cc2N1 (stereo not drawn) | x | 99.0 | 99.0 | x | -1.0 | x | x | x | x
CCN(Cc1ccncc1)C(=O)CCc1nnc(CCc2ccccc2OC)o1 | 2.0 | 70.0*[inhibitor] | 80.0 | -20.8 | -8.0 | 0.8 | 99.0 | -6.0 | 101.0
COC(=O)CSc1nc(-c2ccccc2)cc(-c2ccco2)c1C#N | 0.4 | 125.0* | 123.0 | -1.4 | 5.0 | 0.1 | 106.0 | 4.0 | 106.0
COc1cccc(CNC(=O)CN2C(=O)COc3ccc(S(=O)(=O)N4CCC(C)CC4)cc32)c1 | x | 98.0 | 101.0 | x | 2.0 | x | x | x | x
COCCCN1C(=O)C(=O)/C(=C(/O)c2ccc(OC)cc2)C12C(=O)N(C)c1ccccc12 (stereo not drawn) | -0.9 | 1.0*[inhibitor] | -3.0*[inhibitor] | 7.2 | 2.0 | 0.2 | 104.0 | 4.0 | 101.0
CC(C)c1nnc(NC(=O)C2CCCN2C(=O)Nc2cccc(Cl)c2)s1 (stereo not drawn) | x | 99.0 | 98.0 | x | -7.0 | x | x | x | x
Cc1ccc(-n2cc(CNCC3CC(=O)N(C4CC4)C3)c(-c3cccc(C)c3)n2)cc1 (stereo not drawn) | 8.3 | 105.0 | 143.0* | 8.7 | 29.0 | 3.1 | 126.0 | 12.0 | 100.0
CCn1c(=N)n(CC(=O)c2ccc(Cl)c(Cl)c2)c2ccccc21 | x | 109.0 | 125.0 | x | 14.0 | x | x | x | x
